Laboratory results reported in ChEMBL document CHEMBL3763112, “Novel leucine ureido derivatives as aminopeptidase N inhibitors. Design, synthesis and activity evaluation” (Eur J Med Chem, 2016).
Calls of active or inactive are those of the source. The rule behind the calls is not given here.

Tests used:
Aminopeptidase N [1] = target: T1, Aminopeptidase N (Sus scrofa, UniProt P15145); experiment: Inhibition of APN in porcine kidney microsomes preincubated for 5 mins before L-leu-p-nitroanilide substrate addition for 30 mins by plate reader analysis
T1 sequence (P15145 whole entry): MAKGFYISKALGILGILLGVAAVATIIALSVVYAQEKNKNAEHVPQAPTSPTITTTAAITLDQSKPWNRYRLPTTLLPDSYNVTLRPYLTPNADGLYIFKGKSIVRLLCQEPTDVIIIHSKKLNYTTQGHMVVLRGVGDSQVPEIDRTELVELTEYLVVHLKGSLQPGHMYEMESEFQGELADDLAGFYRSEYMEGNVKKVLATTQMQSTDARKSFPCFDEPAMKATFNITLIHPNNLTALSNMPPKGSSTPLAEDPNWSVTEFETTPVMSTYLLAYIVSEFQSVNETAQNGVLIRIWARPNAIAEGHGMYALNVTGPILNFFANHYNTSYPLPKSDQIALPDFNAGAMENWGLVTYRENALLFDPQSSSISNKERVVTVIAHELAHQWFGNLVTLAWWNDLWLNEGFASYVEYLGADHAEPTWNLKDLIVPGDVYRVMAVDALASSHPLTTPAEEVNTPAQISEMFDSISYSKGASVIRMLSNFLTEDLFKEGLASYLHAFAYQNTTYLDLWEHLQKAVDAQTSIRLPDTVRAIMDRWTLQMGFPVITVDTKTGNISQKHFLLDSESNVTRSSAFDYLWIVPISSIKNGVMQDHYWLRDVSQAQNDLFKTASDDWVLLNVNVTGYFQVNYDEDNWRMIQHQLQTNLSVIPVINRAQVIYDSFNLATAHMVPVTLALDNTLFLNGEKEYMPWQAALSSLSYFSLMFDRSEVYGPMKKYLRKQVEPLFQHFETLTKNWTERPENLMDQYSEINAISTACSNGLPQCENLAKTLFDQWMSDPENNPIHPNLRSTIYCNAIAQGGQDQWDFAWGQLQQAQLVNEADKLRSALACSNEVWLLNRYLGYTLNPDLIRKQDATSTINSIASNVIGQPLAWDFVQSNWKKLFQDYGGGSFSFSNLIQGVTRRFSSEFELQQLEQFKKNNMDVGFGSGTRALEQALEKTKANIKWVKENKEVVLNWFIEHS

[2] = target: Histone deacetylase (HDAC1 and HDAC2) (Homo sapiens, UniProt Q13547+Q92769); experiment: Inhibition of HDAC1/HDAC2 in human HeLa cells nuclear extract preincubated for 5 mins before Boc-Lys (acetyl)-AMC substrate addition for 30 mins by microplate reader analysis; format: cell-based
ES2 = experiment: Antiinvasive activity against human ES2 cells assessed as reduction in cell invasion at 150 uM after 8 hrs by crystal violet staining based Matrigel assay; format: functional
Procedure, shortened: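 Matrigel-coated transwell chambers rehydrated 2 h in RPMI-1640 + 1% FBS; lower chamber RPMI-1640 + 10% FBS. Compounds in 1% FBS medium added to the upper chamber with ES-2 cells (1 × 10^5/well) at the same time; invasion 8 h at 37 °C. Non-invaded cells swabbed off; remaining cells fixed, stained with 0.1% crystal violet, counted in five random fields (×100) per insert; mean of three independent experiments.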

H22 = experiment: Antimetastasis activity against mouse H22 cells implanted in mouse assessed as inhibition of tumour growth at 80 mg/kg/day, po administered 6 days/week for 2 weeks; format: functional
Procedure, shortened: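 H22 tumour cells given to mice via the caudal vein; animals randomly divided into 3 groups. Control received the same volume of excipient; the other groups received inhibitor orally at 80 mg/kg/day, 6 days/week for 2 weeks.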

Aminopeptidase N [3] = target: Aminopeptidase N (Homo sapiens, UniProt P15144); experiment: Inhibition of APN in human ES2 cells preincubated for 5 mins before L-leu-p-nitroanilide substrate addition for 1 hr by photometry; format: cell-based
Sequence of Aminopeptidase N (Homo sapiens, UniProt P15144) (P15144 whole entry): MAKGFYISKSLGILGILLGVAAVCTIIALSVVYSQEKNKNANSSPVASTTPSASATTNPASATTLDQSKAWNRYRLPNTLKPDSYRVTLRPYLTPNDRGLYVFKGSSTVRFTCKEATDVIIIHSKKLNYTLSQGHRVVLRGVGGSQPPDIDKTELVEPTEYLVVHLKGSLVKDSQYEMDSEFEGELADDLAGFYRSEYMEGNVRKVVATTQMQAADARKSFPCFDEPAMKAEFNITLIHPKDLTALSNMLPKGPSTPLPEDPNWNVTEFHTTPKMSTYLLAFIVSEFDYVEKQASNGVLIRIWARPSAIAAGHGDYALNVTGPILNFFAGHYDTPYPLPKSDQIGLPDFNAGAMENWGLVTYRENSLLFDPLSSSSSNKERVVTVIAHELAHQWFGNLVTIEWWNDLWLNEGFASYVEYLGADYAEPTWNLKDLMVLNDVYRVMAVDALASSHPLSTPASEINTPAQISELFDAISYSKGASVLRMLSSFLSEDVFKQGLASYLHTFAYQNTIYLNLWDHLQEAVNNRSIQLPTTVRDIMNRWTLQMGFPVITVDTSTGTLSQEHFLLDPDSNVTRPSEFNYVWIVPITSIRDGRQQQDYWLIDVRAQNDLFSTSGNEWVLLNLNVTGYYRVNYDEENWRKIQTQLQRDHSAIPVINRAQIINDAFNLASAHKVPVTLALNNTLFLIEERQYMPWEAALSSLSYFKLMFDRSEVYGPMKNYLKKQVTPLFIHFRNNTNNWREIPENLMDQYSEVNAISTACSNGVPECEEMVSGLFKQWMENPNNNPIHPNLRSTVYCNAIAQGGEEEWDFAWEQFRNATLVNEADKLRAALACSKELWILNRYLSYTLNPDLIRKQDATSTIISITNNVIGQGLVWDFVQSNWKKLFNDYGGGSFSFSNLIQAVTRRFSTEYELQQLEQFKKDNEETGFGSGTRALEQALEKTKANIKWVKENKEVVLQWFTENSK
Procedure, shortened: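 ES-2 ovarian clear cell carcinoma cell suspension (1 × 10^5 cells/well) used as the APN source in 10 mM PBS pH 7.4; inhibitors in buffer with 0.2% DMSO final. Pre-incubation 5 min at room temperature, then L-Leu-p-nitroanilide added, 1 h at 37 °C. Supernatant after centrifugation read by UV-Vis spectrophotometry; IC50 from regression of concentration/inhibition-rate data.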

| Structure (SMILES) | IC50 (Aminopeptidase N [1]) | IC50 [2] | IC50 (Aminopeptidase N [3]) | inhibition (ES2) | inhibition in vivo at 80 mg/kg/day (H22) |
| --- | --- | --- | --- | --- | --- |
| CC(C)C[C@H](NC(=O)[C@@H](O)[C@H](N)Cc1ccccc1)C(=O)O [UBENIMEX] | – | > 100000 nM | – | Active | 75.9% |
| Cc1cc(C)c(NC(=O)N[C@@H](CC(C)C)C(=O)NO)c(C)c1 | 80 nM | > 100000 nM | – | – | – |
| COc1ccc(CNC(=O)N[C@@H](CC(C)C)C(=O)NO)c(OC)c1 | 460 nM | > 100000 nM | – | – | – |
| CC(C)C[C@H](NC(=O)NCc1ccc(F)c(F)c1)C(=O)NO | 420 nM | > 100000 nM | – | – | – |
| COc1ccc(NC(=O)N[C@@H](CC(C)C)C(=O)NO)c(OC)c1 | 460 nM | > 100000 nM | – | – | – |
| COc1ccc(NC(=O)N[C@@H](CC(C)C)C(=O)NO)cc1F | 420 nM | > 100000 nM | – | – | – |
| CC(C)C[C@H](NC(=O)Nc1ccccc1)C(=O)NO | – | > 100000 nM | – | – | – |
| CC(C)C[C@H](NC(=O)NCc1ccc(F)cc1F)C(=O)NO | 330 nM | > 100000 nM | – | – | – |
| Cc1ccc(CNC(=O)N[C@@H](CC(C)C)C(=O)NO)cc1C | 440 nM | > 100000 nM | – | – | – |

Second part, led by results:

| IC50 (Aminopeptidase N [1]) | IC50 [2] | IC50 (Aminopeptidase N [3]) | Structure (SMILES) | inhibition (ES2) | inhibition in vivo at 80 mg/kg/day (H22) |
| --- | --- | --- | --- | --- | --- |
| 340 nM | > 100000 nM | – | CC(C)C[C@H](NC(=O)Nc1ccc(F)cc1F)C(=O)NO | – | – |
| 90 nM | > 100000 nM | – | Cc1ccc(NC(=O)N[C@@H](CC(C)C)C(=O)NO)cc1Cl | – | – |
| 230 nM | > 100000 nM | – | CC(C)C[C@H](NC(=O)Nc1c(F)cccc1F)C(=O)NO | – | – |
| 180 nM | > 100000 nM | – | Cc1ccc(NC(=O)N[C@@H](CC(C)C)C(=O)NO)c(C)c1 | – | – |
| 580 nM | > 100000 nM | – | CC(C)C[C@H](NC(=O)NCc1c(Cl)cccc1Cl)C(=O)NO | – | – |
| 30 nM | > 100000 nM | 280 nM | CCc1cccc(CC)c1NC(=O)N[C@@H](CC(C)C)C(=O)NO | Active | – |
| 20 nM | > 100000 nM | 120 nM | Cc1cccc(C)c1NC(=O)N[C@@H](CC(C)C)C(=O)NO | Active | 91.7% |
| 50 nM | > 100000 nM | – | CC(C)C[C@H](NC(=O)Nc1c(C(C)C)cccc1C(C)C)C(=O)NO | – | – |
| 690 nM | > 100000 nM | – | CC(C)C[C@H](NC(=O)NCc1c(F)cccc1F)C(=O)NO | – | – |
| 70 nM | > 100000 nM | – | Cc1cccc(CNC(=O)N[C@@H](CC(C)C)C(=O)NO)c1C | – | – |
| 560 nM | > 100000 nM | – | CC(C)C[C@H](NC(=O)Nc1ccc(Cl)cc1Cl)C(=O)NO | – | – |
